We go through five molecules from ChEMBL document CHEMBL3352558, “β-Keto and β-hydroxyphosphonate analogs of biotin-5'-AMP are inhibitors of holocarboxylase synthetase” (Bioorg Med Chem Lett, 2014).

Test [1] addresses T1, Biotin--protein ligase (Homo sapiens) (UniProt P50747).
T1 sequence (whole entry): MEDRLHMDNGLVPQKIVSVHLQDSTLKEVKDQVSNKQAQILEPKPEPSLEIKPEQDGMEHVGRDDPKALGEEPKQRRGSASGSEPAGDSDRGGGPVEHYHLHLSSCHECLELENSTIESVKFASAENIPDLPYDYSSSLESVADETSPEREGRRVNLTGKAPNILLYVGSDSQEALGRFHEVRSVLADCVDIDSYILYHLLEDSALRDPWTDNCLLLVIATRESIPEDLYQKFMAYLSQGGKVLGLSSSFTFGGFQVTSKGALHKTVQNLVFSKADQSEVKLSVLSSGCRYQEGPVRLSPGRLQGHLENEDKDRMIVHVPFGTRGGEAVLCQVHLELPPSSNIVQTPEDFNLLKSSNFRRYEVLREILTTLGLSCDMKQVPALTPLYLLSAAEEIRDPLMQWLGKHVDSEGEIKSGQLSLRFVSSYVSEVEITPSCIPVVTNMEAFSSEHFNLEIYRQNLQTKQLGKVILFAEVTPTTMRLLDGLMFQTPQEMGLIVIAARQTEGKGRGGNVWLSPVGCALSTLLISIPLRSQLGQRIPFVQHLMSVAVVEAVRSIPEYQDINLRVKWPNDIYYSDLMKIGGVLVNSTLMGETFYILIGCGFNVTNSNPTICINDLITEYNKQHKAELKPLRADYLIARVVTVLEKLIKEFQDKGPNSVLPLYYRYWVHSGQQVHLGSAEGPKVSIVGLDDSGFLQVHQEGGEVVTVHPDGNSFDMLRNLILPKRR
As to the kind of experiment: Competitive inhibition of human recombinant HLCS using P67 as substrate by Western blotting analysis in presence of biotin. In outline:
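Recombinant HLCS (30 nM) with 2 µM p67 and the activity-assay cofactors; inhibitor fixed at 250 µM or absent, biotin varied 0-360 µM. Reactions stopped with Tricine loading dye and 95°C for 10 min. Biotinylated p67 detected by Western blot with anti-biotin and infrared imaging.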

The target of a further test is T2, Biotin--protein ligase (Homo sapiens, UniProt P50747).
T2 sequence (P50747 whole entry): T1 sequence (whole entry)
Description: (§1) Inhibition of human recombinant HLCS using P67 as substrate after 2 hrs relative to vehicle-treated control.

For test [2], the target named is T1, Biotin--protein ligase (Homo sapiens). Description: Inhibition of human recombinant HLCS using P67 as substrate at 500 uM after 2 hrs relative to vehicle-treated control.
Test [3] in a line: Binding affinity to Staphylococcus aureus biotin protein ligase.
For test [4], the target named is T1, Biotin--protein ligase (Homo sapiens). The test is described as §1.
Test [5] is described as follows: Selectivity for Staphylococcus aureus biotin protein ligase over human HLCS.

SMILES strings stand for the structures. Active and inactive are the calls of the source. The calls are words filed in the database; no cut-off is given here. A value given as a limit tells only on which side of the number the result lay.

For `Nc1ncnc2c1ncn2[C@@H]1O[C@H](COP(=O)(O)CC(O)CCCC[C@@H]2SC[C@@H]3NC(=O)N[C@@H]32)[C@@H](O)[C@H]1O` (stereo partly drawn), the inhibition entry in test [1] was “Active”. At Biotin--protein ligase, the IC50 was found to be 204 µM and the Ki came out at 10.4 µM. Besides, in test [2], the inhibition is 67.7%.

In the case of `Nc1ncnc2c1ncn2[C@@H]1O[C@H](COP(=O)(O)OCCCCC[C@@H]2SC[C@@H]3NC(=O)N[C@@H]32)[C@@H](O)[C@H]1O`, in test [2], the inhibition was 98%. In test [3], this molecule yielded a Ki of 0.03 µM.

For `Nc1ncnc2c1ncn2[C@@H]1O[C@H](COP(=O)(O)CC(=O)CCCC[C@@H]2SC[C@@H]3NC(=O)N[C@@H]32)[C@@H](O)[C@H]1O`, the inhibition entry in test [1] is “Active”. The inhibition entry in test [4] is “Dose-dependent effect”. Further, at Biotin--protein ligase, the IC50 amounted to 39.7 µM and the inhibition constant (Ki) was 2 µM. Further, the inhibition in test [2] came to 81.3%.

For the molecule `Nc1ncnc2c1ncn2[C@@H]1O[C@H](Cn2cc(CCCC[C@@H]3SC[C@@H]4NC(=O)N[C@@H]43)nn2)[C@@H](O)[C@H]1O`, the Selectivity ratio in test [5] is > 1100.

As to `COP(=O)(O)CC(=O)CCCC[C@@H]1SC[C@@H]2NC(=O)N[C@@H]21`, the inhibition result in test [1] is “inactive”.
